Data taken from ChEMBL document CHEMBL4000150, “Synthesis and antitumor activity evaluation of PI3K inhibitors containing 3-substituted quinazolin-4(3H)-one moiety” (Bioorg Med Chem, 2015).

Tests used:
MCF7 = test: Antiproliferative activity against human MCF7 cells harboring PI3CA E545K mutant after 72 hrs by MTT assay; type: functional, cell-based; details: MCF7, 72 h
Procedure, shortened: (§1)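 Cells were grown as monolayers in DMEM + 10% FBS at 37 °C, 5% CO2, and seeded at 3000-5000/well, 24 h before dosing. They were exposed 72 h to final 10.0, 5.0, 1.0 and 0.5 μM. MTT (5 mg/mL in PBS) was then added for 4 h at 37 °C, formazan dissolved in DMSO and read at 570 nm. Three experiments in triplicate; IC50 derived from inhibition ratios.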

HCT-116 = test: Antiproliferative activity against human HCT116 cells harboring PI3CA H1047R mutant after 72 hrs by MTT assay; type: functional, cell-based; details: HCT-116, 72 h; procedure, shortened: as §1
CCRF S-180 [1] = test: Anticancer activity against mouse S180 cells homografted in mouse assessed as tumor growth inhibition at 40 mg/kg, po qd for 8 days measured on day 9 post dose relative to vehicle-treated control; type: functional; details: CCRF S-180, po, read-out: TGI
Procedure, shortened: (§2)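 3×10^6 S-180 cells injected s.c. into mouse flank (mice 19.5 ± 1.8 g); randomized, 8 per group. Dosing began next day, oral once daily for 8 days in DMSO:PEG400:5% glucose injection (1:7:2, v/v/v); vehicle group got equal solvent volume. Mice sacrificed Day 9, tumors weighed, and tumor-weight inhibitory ratio calculated versus solvent group.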

[2] = biological target: PI3-kinase p110-delta/p85-alpha (Homo sapiens, UniProt O00329); test: Inhibition of P110delta/p85alpha (unknown origin) using L-alpha-phosphatidylinositol as substrate after 40 mins by ATP depletion assay; type: protein-complex assay
[3] = biological target: Serine/threonine-protein kinase mTOR (Homo sapiens, UniProt P42345); test: Inhibition of mTOR (unknown origin) using L-alpha-phosphatidylinositol as substrate after 40 mins by ATP depletion assay
[4] = biological target: PI3-kinase p110-alpha/p85-alpha (Homo sapiens) (UniProt P27986+P42336); test: Ratio of BEZ235 IC50 to compound IC50 for P110alpha/p85alpha (unknown origin) using L-alpha-phosphatidylinositol as substrate after 40 mins by ATP depletion assay; type: protein-complex assay
[5] = biological target: PI3-kinase subunit gamma/Phosphoinositide 3-kinase regulatory subunit 5 (Homo sapiens, UniProt P48736); test: Inhibition of P110gamma/PIK3R5 (unknown origin) using L-alpha-phosphatidylinositol as substrate after 40 mins by ATP depletion assay; type: protein-complex assay
Sequence of PI3-kinase subunit gamma/Phosphoinositide 3-kinase regulatory subunit 5 (P48736 whole entry): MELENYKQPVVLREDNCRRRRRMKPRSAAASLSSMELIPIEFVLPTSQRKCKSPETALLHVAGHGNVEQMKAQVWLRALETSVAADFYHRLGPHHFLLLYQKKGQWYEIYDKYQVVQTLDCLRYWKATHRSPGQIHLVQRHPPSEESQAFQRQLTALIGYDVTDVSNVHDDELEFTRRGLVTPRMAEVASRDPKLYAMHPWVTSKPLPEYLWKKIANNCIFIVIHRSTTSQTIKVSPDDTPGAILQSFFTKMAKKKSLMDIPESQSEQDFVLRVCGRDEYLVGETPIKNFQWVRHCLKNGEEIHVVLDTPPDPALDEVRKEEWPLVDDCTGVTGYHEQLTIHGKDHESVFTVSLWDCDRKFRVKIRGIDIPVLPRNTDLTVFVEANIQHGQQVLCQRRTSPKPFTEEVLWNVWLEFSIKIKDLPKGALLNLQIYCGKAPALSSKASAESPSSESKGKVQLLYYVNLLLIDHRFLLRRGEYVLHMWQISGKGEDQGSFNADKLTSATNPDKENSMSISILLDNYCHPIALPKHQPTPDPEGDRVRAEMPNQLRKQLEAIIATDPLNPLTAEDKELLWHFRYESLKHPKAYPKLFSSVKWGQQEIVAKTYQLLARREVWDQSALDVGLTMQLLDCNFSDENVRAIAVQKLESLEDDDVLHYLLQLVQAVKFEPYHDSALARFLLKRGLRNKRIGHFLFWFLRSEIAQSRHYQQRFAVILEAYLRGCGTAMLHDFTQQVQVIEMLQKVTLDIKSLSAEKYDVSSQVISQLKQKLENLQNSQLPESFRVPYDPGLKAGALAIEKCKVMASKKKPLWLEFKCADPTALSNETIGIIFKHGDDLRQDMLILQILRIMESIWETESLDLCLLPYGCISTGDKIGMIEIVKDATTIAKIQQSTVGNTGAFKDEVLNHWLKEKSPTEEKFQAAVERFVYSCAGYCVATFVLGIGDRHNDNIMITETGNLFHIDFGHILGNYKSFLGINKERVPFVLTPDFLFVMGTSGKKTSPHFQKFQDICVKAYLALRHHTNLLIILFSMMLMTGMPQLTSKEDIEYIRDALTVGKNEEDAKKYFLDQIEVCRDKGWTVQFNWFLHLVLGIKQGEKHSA
Sequence of PI3-kinase subunit gamma/Phosphoinositide 3-kinase regulatory subunit 5 (Q8WYR1 whole entry, further chain): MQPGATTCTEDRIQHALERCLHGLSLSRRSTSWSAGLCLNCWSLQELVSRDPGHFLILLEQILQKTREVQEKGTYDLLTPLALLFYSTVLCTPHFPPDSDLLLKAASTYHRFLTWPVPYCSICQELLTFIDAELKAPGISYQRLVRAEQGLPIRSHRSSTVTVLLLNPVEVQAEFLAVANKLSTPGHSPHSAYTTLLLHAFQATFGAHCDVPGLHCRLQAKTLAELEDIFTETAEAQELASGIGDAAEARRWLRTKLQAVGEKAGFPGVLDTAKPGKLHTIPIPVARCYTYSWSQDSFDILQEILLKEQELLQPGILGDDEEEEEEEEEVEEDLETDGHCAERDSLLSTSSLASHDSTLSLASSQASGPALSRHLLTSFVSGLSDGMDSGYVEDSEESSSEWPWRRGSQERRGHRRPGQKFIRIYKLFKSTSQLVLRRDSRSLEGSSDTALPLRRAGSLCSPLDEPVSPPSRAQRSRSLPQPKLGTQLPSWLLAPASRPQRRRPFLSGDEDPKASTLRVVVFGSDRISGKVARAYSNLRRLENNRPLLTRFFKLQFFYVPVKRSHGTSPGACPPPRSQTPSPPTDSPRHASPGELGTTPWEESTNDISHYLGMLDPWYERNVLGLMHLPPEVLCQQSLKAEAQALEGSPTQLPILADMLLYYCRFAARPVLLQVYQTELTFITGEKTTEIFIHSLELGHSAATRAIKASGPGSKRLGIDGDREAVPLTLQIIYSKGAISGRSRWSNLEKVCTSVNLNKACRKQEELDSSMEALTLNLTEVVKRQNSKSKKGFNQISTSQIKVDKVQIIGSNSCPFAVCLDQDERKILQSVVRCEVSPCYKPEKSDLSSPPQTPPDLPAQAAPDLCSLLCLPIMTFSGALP

PI3K p110 beta/p85 alpha = PI3K p110 beta/p85 alpha (Homo sapiens, UniProt P42338); test: Inhibition of P110beta/p85alpha (unknown origin) using L-alpha-phosphatidylinositol as substrate after 40 mins by ATP depletion assay; type: protein-complex assay
Sequence of PI3K p110 beta/p85 alpha (P27986 whole entry): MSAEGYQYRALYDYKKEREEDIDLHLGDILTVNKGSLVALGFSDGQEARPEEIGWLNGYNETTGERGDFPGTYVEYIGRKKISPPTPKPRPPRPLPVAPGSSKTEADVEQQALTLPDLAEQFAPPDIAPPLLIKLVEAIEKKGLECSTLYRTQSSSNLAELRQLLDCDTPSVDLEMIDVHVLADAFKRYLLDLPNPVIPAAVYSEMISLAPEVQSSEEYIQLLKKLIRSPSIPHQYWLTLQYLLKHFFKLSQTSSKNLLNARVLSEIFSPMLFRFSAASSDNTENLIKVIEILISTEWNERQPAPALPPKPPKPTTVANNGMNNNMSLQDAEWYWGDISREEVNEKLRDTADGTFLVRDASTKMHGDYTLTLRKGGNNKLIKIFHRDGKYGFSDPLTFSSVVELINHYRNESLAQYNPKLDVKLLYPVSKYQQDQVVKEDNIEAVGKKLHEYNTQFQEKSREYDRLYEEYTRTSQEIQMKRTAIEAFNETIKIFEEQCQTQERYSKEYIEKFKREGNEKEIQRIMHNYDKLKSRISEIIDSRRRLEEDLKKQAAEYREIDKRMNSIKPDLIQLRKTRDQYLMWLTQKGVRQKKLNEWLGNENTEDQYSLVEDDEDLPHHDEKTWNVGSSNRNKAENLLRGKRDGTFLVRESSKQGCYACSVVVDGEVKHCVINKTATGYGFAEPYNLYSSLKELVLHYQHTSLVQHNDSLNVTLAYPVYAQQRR
Sequence of PI3K p110 beta/p85 alpha (P42338 whole entry): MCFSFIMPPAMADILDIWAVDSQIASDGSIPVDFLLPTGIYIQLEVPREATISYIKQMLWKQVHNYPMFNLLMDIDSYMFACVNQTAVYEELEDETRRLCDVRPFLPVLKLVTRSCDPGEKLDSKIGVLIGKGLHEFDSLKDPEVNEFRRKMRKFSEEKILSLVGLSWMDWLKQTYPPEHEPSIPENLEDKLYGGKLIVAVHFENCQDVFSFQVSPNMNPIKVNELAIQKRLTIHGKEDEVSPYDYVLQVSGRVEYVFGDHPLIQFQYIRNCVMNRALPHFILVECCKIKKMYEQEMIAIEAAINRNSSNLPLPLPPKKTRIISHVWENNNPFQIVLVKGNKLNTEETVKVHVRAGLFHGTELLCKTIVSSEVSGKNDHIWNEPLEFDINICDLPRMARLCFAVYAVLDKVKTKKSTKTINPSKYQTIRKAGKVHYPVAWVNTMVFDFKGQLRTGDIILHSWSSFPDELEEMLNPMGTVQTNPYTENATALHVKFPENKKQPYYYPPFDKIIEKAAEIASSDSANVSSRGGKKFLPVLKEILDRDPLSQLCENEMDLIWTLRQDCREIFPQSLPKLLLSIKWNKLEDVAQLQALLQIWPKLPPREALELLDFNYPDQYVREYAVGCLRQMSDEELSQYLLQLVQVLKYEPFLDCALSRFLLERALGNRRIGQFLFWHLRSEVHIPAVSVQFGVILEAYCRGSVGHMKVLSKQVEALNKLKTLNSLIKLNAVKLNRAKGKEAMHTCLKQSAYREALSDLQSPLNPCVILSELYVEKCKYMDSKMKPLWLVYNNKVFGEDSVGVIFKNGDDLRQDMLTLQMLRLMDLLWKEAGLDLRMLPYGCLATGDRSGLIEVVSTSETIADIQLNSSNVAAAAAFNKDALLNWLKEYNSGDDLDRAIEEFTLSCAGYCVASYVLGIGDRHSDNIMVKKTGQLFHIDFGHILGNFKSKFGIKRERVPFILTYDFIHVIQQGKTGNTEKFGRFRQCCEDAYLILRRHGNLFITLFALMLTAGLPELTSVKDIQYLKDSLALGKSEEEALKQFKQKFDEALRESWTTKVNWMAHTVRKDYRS

[6] = biological target: PI3-kinase p110-alpha/p85-alpha (Homo sapiens, UniProt P42336); test: Inhibition of P110alpha/p85alpha (unknown origin) using L-alpha-phosphatidylinositol as substrate after 40 mins by ATP depletion assay; type: protein-complex assay
Sequence of PI3-kinase p110-alpha/p85-alpha (P27986 whole entry): as the sequence (P27986 whole entry) above
Sequence of PI3-kinase p110-alpha/p85-alpha (P42336 whole entry): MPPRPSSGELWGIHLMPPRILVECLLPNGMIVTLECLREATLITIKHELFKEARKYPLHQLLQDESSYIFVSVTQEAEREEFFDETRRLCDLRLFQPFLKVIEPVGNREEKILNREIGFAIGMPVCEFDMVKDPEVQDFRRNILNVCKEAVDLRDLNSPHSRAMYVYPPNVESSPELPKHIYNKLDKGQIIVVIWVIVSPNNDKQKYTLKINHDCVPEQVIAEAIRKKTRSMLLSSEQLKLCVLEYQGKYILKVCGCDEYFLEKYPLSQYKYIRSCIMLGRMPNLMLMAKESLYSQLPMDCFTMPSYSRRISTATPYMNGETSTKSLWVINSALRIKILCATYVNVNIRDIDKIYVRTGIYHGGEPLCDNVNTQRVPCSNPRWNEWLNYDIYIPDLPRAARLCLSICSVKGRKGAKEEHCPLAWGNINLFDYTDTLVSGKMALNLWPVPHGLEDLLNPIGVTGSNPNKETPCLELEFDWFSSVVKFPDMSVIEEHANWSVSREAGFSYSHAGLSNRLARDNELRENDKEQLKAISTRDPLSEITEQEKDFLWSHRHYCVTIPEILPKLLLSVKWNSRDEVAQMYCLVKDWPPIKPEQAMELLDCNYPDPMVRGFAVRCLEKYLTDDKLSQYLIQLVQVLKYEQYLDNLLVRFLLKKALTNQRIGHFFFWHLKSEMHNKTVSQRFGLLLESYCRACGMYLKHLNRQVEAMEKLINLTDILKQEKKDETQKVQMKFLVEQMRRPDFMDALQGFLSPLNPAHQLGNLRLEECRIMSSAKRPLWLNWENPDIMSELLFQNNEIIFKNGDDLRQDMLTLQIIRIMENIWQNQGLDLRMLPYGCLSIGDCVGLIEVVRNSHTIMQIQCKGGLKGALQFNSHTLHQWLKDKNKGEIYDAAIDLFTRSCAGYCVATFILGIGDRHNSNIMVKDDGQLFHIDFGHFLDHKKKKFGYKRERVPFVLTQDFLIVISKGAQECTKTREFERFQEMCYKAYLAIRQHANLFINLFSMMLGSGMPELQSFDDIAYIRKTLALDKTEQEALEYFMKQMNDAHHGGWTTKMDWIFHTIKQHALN

Mus musculus = test: Toxicity in mouse S180 cells homografted mouse assessed as reduction of body weight at 20 to 40 mg/kg, po qd for 8 days; type: organism-based; details: in vivo, 192 h
Procedure, shortened: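 S-180 sarcoma-bearing mice (3×10^6 cells s.c., flank; 8 per group) given oral doses once daily for 8 days in DMSO:PEG400:5% glucose injection (1:7:2, v/v/v), starting the day after implantation; solvent-only group as control. Body weight recorded daily through sacrifice on Day 9.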

CCRF S-180 [7] = test: Anticancer activity against mouse S180 cells homografted in mouse assessed as tumor growth inhibition at 20 mg/kg, po qd for 8 days measured on day 9 post dose relative to vehicle-treated control; type: functional; details: CCRF S-180, po, read-out: TGI; procedure, shortened: as §2

IC50 (MCF7)	IC50 (HCT-116)	SMILES	further results
2590 nM	1030 nM	CCN(CC)CCn1cnc2ccc(-c3cnc(OC)c(NS(=O)(=O)c4ccc(F)cc4F)c3)cc2c1=O	
1620 nM	600 nM	COc1ncc(-c2ccc3ncn([C@H]4CCN(C(=O)C5CCOCC5)C4)c(=O)c3c2)cc1NS(=O)(=O)c1ccc(F)cc1	
2900 nM	960 nM	COc1ncc(-c2ccc3ncn(C4CCN(C(=O)C5CCOCC5)CC4)c(=O)c3c2)cc1NS(=O)(=O)c1ccc(F)cc1	
2260 nM	6090 nM	COc1ncc(-c2ccc3ncn([C@@H]4CCN(C(=O)C5CC5)C4)c(=O)c3c2)cc1NS(=O)(=O)c1ccc(F)cc1	
2520 nM	1250 nM	COc1ncc(-c2ccc3ncn([C@H]4CCN(C(C)=O)C4)c(=O)c3c2)cc1NS(=O)(=O)c1ccc(F)cc1	
2360 nM	710 nM	COc1ncc(-c2ccc3ncn([C@H]4CCN(C(=O)C5CC5)C4)c(=O)c3c2)cc1NS(=O)(=O)c1ccc(F)cc1	inhibition in vivo at 40 mg/kg (CCRF S-180 [1]): 58%; IC50 [2]: 106 nM; IC50 [3]: 208 nM; Ratio IC50 [4]: 10; IC50 [5]: 116 nM; IC50 (PI3K p110 beta/p85 alpha): 209 nM; IC50 [6]: 7.3 nM; Activity (Mus musculus): Toxic; inhibition in vivo at 20 mg/kg (CCRF S-180 [7]): 34.5%
3480 nM	1350 nM	COc1ncc(-c2ccc3ncn(CCN4CCOCC4)c(=O)c3c2)cc1NS(=O)(=O)c1ccc(C)cc1	
2770 nM	1460 nM	COc1ncc(-c2ccc3ncn([C@H]4CCNC4)c(=O)c3c2)cc1NS(=O)(=O)c1ccc(F)cc1	
4360 nM	1530 nM	COc1ncc(-c2ccc3ncn(C4CCN(C(=O)OC(C)(C)C)CC4)c(=O)c3c2)cc1NS(=O)(=O)c1ccc(F)cc1	
2730 nM	1350 nM	COc1ncc(-c2ccc3ncn(C4CCN(C(=O)C5CC5)CC4)c(=O)c3c2)cc1NS(=O)(=O)c1ccc(F)cc1	
3490 nM	1420 nM	COc1ncc(-c2ccc3ncn(-c4ccc(CN5CCOCC5)cc4)c(=O)c3c2)cc1NS(=O)(=O)c1ccc(F)cc1	
1030 nM	670 nM	COc1ncc(-c2ccc3ncn([C@H]4CCN(CC5CC5)C4)c(=O)c3c2)cc1NS(=O)(=O)c1ccc(F)cc1	IC50 [2]: 21 nM; IC50 [3]: 114 nM; Ratio IC50 [4]: 10; IC50 [5]: 181 nM; IC50 (PI3K p110 beta/p85 alpha): 24 nM; IC50 [6]: 6.7 nM
2450 nM	4720 nM	COc1ncc(-c2ccc3ncn([C@@H]4CCN(C(C)=O)C4)c(=O)c3c2)cc1NS(=O)(=O)c1ccc(F)cc1	
3340 nM	2800 nM	COc1ccc(Cn2cnc3ccc(-c4cnc(OC)c(NS(=O)(=O)c5ccc(F)cc5)c4)cc3c2=O)cc1	
3200 nM	1820 nM	COc1ncc(-c2ccc3ncn(CCN4CCOCC4)c(=O)c3c2)cc1NS(=O)(=O)c1ccc(F)cc1	
1840 nM	2950 nM	COc1ncc(-c2ccc3ncn(Cc4ccncc4)c(=O)c3c2)cc1NS(=O)(=O)c1ccc(F)cc1	

IC50 (MCF7)	IC50 (HCT-116)	SMILES	further results
2260 nM	1220 nM	COc1ncc(-c2ccc3ncn(C4CCN(CC5CC5)CC4)c(=O)c3c2)cc1NS(=O)(=O)c1ccc(F)cc1	
2340 nM	1200 nM	CCN(CC)CCn1cnc2ccc(-c3cnc(OC)c(NS(=O)(=O)c4ccc(F)cc4)c3)cc2c1=O	
4600 nM	1250 nM	COc1ncc(-c2ccc3ncn(-c4ccc(CN5CCN(C)CC5)cc4)c(=O)c3c2)cc1NS(=O)(=O)c1ccc(F)cc1	
4140 nM	2020 nM	COc1ncc(-c2ccc3ncn(CCN4CCOCC4)c(=O)c3c2)cc1NS(=O)(=O)c1ccc(Cl)cc1	
2730 nM	660 nM	COc1ncc(-c2ccc3ncn([C@H]4CCN(C(=O)OC(C)(C)C)C4)c(=O)c3c2)cc1NS(=O)(=O)c1ccc(F)cc1	
5900 nM	4740 nM	COc1ncc(-c2ccc3ncn(Cc4ccccc4)c(=O)c3c2)cc1NS(=O)(=O)c1ccc(F)cc1	
2950 nM	2750 nM	COc1ncc(-c2ccc3ncn(CCN4CCCCC4)c(=O)c3c2)cc1NS(=O)(=O)c1ccc(F)cc1	
1670 nM	1150 nM	COc1ncc(-c2ccc3ncn(C4CCNCC4)c(=O)c3c2)cc1NS(=O)(=O)c1ccc(F)cc1	
3720 nM	2690 nM	COc1ncc(-c2ccc3ncn(CCN(C)C)c(=O)c3c2)cc1NS(=O)(=O)c1ccc(F)cc1	
1780 nM	1290 nM	COc1ncc(-c2ccc3ncn(Cc4cccnc4)c(=O)c3c2)cc1NS(=O)(=O)c1ccc(F)cc1	
3930 nM	4060 nM	CCCCn1cnc2ccc(-c3cnc(OC)c(NS(=O)(=O)c4ccc(F)cc4)c3)cc2c1=O	
2630 nM	1300 nM	COc1ncc(-c2ccc3ncn(C4CCN(C(C)=O)CC4)c(=O)c3c2)cc1NS(=O)(=O)c1ccc(F)cc1	
3820 nM	2640 nM	COc1ncc(-c2ccc3ncn(CCN4CCCC4)c(=O)c3c2)cc1NS(=O)(=O)c1ccc(F)cc1	
3000 nM	1450 nM	COc1ncc(-c2ccc3ncn(CCN4CCN(C)CC4)c(=O)c3c2)cc1NS(=O)(=O)c1ccc(F)cc1	
1090 nM	560 nM	Cn1c(=O)n(-c2ccc(C(C)(C)C#N)cc2)c2c3cc(-c4cnc5ccccc5c4)ccc3ncc21 [DACTOLISIB]	
2030 nM	4880 nM	COc1ncc(-c2ccc3ncn([C@@H]4CCN(CC5CC5)C4)c(=O)c3c2)cc1NS(=O)(=O)c1ccc(F)cc1	
